Measured values reported in ChEMBL document CHEMBL4706563, “Triphenylethylene analogues: Design, synthesis and evaluation of antitumor activity and topoisomerase inhibitors” (Eur J Med Chem, 2020).
The source made the active and inactive calls. The rule behind the calls is not given here.

Tests used:
A498 = assay: Antiproliferative activity against human A498 cells assessed as growth inhibition at 10 uM relative to control; assay type: functional; conditions: read-out: GI
Procedure, shortened: (§1)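 Single-dose screen run by the US National Cancer Institute across its 60-human tumour cell line panel. Each compound was tested at one concentration. Percent growth inhibition was recorded for each cell line.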

U-251 = assay: Antiproliferative activity against human U251 cells assessed as growth inhibition at 10 uM relative to control; assay type: functional; conditions: read-out: GI
Procedure, shortened: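 NCI 60 human tumour cell line panel screen. Compounds tested at a single dose and growth inhibition (%) determined for each line.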

SK-MEL-2 = assay: Antiproliferative activity against human SK-MEL-2 cells assessed as growth inhibition at 10 uM relative to control; assay type: functional; conditions: read-out: GI; procedure, shortened: as §1
MDA-MB-231 = assay: Antiproliferative activity against human MDA-MB-231 cells assessed as growth inhibition at 10 uM relative to control; assay type: functional; conditions: read-out: GI; procedure, shortened: as §1
[1] = Antiproliferative activity against human breast cancer cells; assay type: functional; conditions: Breast cancer cell line; for CC50: read-out: LC50 (the source's name)
[2] = Antiproliferative activity against human colon cancer cells; assay type: functional; conditions: Colon cancer cell line
EKVX = assay: Antiproliferative activity against human EKVX cells assessed as growth inhibition at 10 uM relative to control; assay type: functional; conditions: read-out: GI; procedure, shortened: as §1
A549 = assay: Antiproliferative activity against human A549 cells assessed as growth inhibition at 10 uM relative to control; assay type: functional; conditions: read-out: GI; procedure, shortened: as §1
CCRF-CEM = assay: Antiproliferative activity against human CCRF-CEM cells assessed as growth inhibition at 10 uM relative to control; assay type: functional; conditions: read-out: GI; procedure, shortened: as §1
BT-549 = assay: Antiproliferative activity against human BT-549 cells assessed as growth inhibition at 10 uM relative to control; assay type: functional; procedure, shortened: as §1
OVCAR-8 = assay: Antiproliferative activity against human OVCAR-8 cells assessed as growth inhibition at 10 uM relative to control; assay type: functional; conditions: read-out: GI; procedure, shortened: as §1
[3] = Antiproliferative activity against human renal cancer cells; assay type: functional; conditions: Renal cancer cell line; for CC50: read-out: LC50 (the source's name)
SF-268 = assay: Antiproliferative activity against human SF-268 cells assessed as growth inhibition at 10 uM relative to control; assay type: functional; conditions: read-out: GI; procedure, shortened: as §1
HL-60(TB) = assay: Antiproliferative activity against human HL-60(TB) cells assessed as growth inhibition at 10 uM relative to control; assay type: functional; conditions: read-out: GI
HOP-62 = assay: Antiproliferative activity against human HOP-62 cells assessed as growth inhibition at 10 uM relative to control; assay type: functional; conditions: read-out: GI; procedure, shortened: as §1
HOP-92 = assay: Antiproliferative activity against human HOP-92 cells assessed as growth inhibition at 10 uM relative to control; assay type: functional; procedure, shortened: as §1
MCF7 = assay: Antiproliferative activity against human MCF7 cells assessed as growth inhibition at 10 uM relative to control; assay type: functional; conditions: read-out: GI; procedure, shortened: as §1
NCI-H226 = assay: Antiproliferative activity against human NCI-H226 cells assessed as growth inhibition at 10 uM relative to control; assay type: functional; conditions: read-out: GI; procedure, shortened: as §1
OVCAR-4 = assay: Antiproliferative activity against human OVCAR-4 cells assessed as growth inhibition at 10 uM relative to control; assay type: functional; conditions: read-out: GI; procedure, shortened: as §1
RPMI-8226 = assay: Antiproliferative activity against human RPMI-8226 cells assessed as growth inhibition at 10 uM relative to control; assay type: functional; conditions: read-out: GI; procedure, shortened: as §1
HEK293 [4] = assay: Cytotoxicity against human HEK293 cells at 10^-5 M incubated for 24 hrs by MTT assay relative to control; assay type: cell-based; conditions: hek293, 24 h, 10 µM
Procedure, shortened: (§2)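 HEK293 cells grown in low-glucose DMEM with 10% FBS, glutamine, penicillin/streptomycin at 37 °C, 5% CO2. Cells exposed to compound at 10^-4 to 10^-8 M for 24 h at 37 °C. MTT from 5 mg/mL stock added for 4 h at 37 °C in dark. Formazan dissolved in DMSO and read at 570 nm. % toxicity calculated relative to medium-only control wells. Three experiments, each in triplicate.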

HEK293 [5] = assay: Cytotoxicity against human HEK293 cells at 10^-7 M incubated for 24 hrs by MTT assay relative to control; assay type: cell-based; conditions: hek293, 24 h, 0.1 µM; procedure, shortened: as §2
HEK293 [6] = assay: Cytotoxicity against human HEK293 cells at 10^-4 M incubated for 24 hrs by MTT assay relative to control; assay type: cell-based; conditions: hek293, 24 h, 100 µM; procedure, shortened: as §2
HEK293 [7] = assay: Cytotoxicity against human HEK293 cells at 100 uM incubated for 24 hrs by MTT assay relative to control; assay type: cell-based; conditions: hek293, 24 h; procedure, shortened: as §2
HEK293 [8] = assay: Cytotoxicity against human HEK293 cells at 10^-6 M incubated for 24 hrs by MTT assay relative to control; assay type: cell-based; conditions: hek293, 24 h, 1 µM; procedure, shortened: as §2
HEK293 [9] = assay: Cytotoxicity against human HEK293 cells at 10^-8 M incubated for 24 hrs by MTT assay relative to control; assay type: cell-based; conditions: hek293, 24 h, 0.01 µM; procedure, shortened: as §2

Structure (SMILES) | inhibition of growth at 10 µM (A498) | inhibition of growth at 10 µM (U-251) | inhibition of growth at 10 µM (SK-MEL-2) | inhibition of growth at 10 µM (MDA-MB-231) | GI50 [1] | TGI [1] | CC50 [1] | GI50 [2] | TGI [2] | inhibition of growth at 10 µM (EKVX) | inhibition of growth at 10 µM (A549) | inhibition of growth at 10 µM (CCRF-CEM) | inhibition of growth at 10 µM (OVCAR-8) | CC50 [3] | inhibition of growth at 10 µM (HL-60(TB)) | inhibition of growth at 10 µM (HOP-62) | inhibition of growth at 10 µM (MCF7) | inhibition of growth at 10 µM (NCI-H226) | inhibition of growth at 10 µM (OVCAR-4) | inhibition of growth at 10 µM (RPMI-8226) | other results
CC/C(=C(\c1ccccc1)c1ccc(OCCN(C)C)cc1)c1ccccc1 [TAMOXIFEN] | 35.9% | 95.2% | 31.5% | 54.8% | 3.05 µM | 10.4 µM | 2.83 µM | 1880 nM | 5.96 µM | 40% | 50.2% | 65.4% | 39.5% | 2.59 µM | 60.4% | 56.9% | -10.3% | 7.5% | 53.7% | -28.3% | inhibition of growth at 10 µM (BT-549; read-out: GI): 30.2%; inhibition of growth at 10 µM (SF-268): 43.3%; growth inhibition (GI) (HOP-92): inactive
C/C(=C(/c1ccccc1)c1ccc(OCC(O)CNCCN2CCOCC2)cc1)c1ccccc1 (centres undefined) | 20.1% | 67.4% | 5.09% | 70.6% | 3.69 µM | 9.08 µM | 29.1 µM | 2060 nM | 5.51 µM | 17.2% | 29.2% | 43.5% | 21.8% | 22 µM | 71% | 25.1% | 55.4% | 3.88% | 29.8% | 79.8% | LC50 [2]: 13.8 µM; growth inhibition (GI) (BT-549): inactive; Activity (HEK293 [4]): 13.73%; Activity (HEK293 [5]): 5.43%; Activity (HEK293 [6]): 15.82%; GI50 [3]: 2400 nM; TGI [3]: 7.75 µM; Activity (HEK293 [7]): 20%; inhibition of growth at 10 µM (HOP-92; read-out: GI): 40.9%; Activity (HEK293 [8]): 7.04%; Activity (HEK293 [9]): 4.74%
